STAT3 activator: activators of IL-6 induced STAT3 signaling; U3A cells, IL-6 STAT3-luciferase reporter, luminescence; 100% = signal with IL-6 EC80 alone; activation (% of control), % at 5.6 µM; 0.91% of 190,000 active;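 active = activation above the screen-wide mean of compound activation plus 3 SD, cut at about 130% in these data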
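Material: STAT3-luciferase reporter U3A cells. Controls: IL-6-treated wells, 100% activation. Read-out: % activation versus median of IL-6-stimulated wells. Probe or stimulus: IL-6 stimulus at 33 ng/mL final. Timing: compound 1 h, then IL-6 6 h at 37 °C. Signal: reporter luminescence signal.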
FXIIa inh 1536: factor XIIa (human) inhibition; purified FXIIa, Boc-QGR-AMC fluorogenic substrate, 2 h; inhibition, % at 5 µM; 0.3% of 220,000 active; AID 800; in the data active = inhibition above about 40%
Target sequence (P00748 20-372 limits assumed): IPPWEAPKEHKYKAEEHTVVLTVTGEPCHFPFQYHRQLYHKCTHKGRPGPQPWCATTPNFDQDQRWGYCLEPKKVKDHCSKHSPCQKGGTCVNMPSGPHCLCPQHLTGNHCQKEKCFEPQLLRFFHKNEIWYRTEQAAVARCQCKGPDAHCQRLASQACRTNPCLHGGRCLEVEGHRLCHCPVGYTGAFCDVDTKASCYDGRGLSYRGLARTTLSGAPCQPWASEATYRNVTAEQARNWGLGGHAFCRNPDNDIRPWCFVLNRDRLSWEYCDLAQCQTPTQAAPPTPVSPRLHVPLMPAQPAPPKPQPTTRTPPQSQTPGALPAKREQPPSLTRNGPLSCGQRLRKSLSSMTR
Target sequence (P00748 373-615 limits assumed): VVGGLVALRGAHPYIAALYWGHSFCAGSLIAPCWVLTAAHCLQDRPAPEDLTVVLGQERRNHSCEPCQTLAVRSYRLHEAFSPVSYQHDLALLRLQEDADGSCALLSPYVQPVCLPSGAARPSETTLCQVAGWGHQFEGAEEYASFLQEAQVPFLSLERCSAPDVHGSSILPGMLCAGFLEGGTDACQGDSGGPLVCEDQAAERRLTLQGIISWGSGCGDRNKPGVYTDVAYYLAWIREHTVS
FXIa inh 1536: inhibitors of human coagulation factor XIa; inhibition, % at 5 µM; AID 798; purified FXIa, Boc-Glu-Ala-Arg-AMC fluorogenic substrate; 0.14% of 220,000 active; P03951;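 active = inhibition of at least 40%; inactive = inhibition below 40%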;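 note: fluorescence of freed AMC excited at 355 nm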
AHR act: activators of human aryl hydrocarbon receptor; AID 2796; P35869; activation, % at 5 µM; AHR-responsive luciferase reporter cells, luminescence; 2.5% of 320,000 active; in the data active = activation above about 47%
thrombin 1536: inhibitors of human thrombin; AID 1046; P00734; 0.26% of 220,000 active; alpha-thrombin, Boc-VPR-AMC fluorogenic substrate cleavage; inhibition, % at 5 µM;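 active = inhibition at or above 40%; inactive = inhibition below 40%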
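Material: Human alpha-thrombin protein | Buffer or medium: pH 7.5 Tris-saline with Tween 20 | Reagent: Boc-VPR-AMC substrate, 15 µM final | Schedule: Reaction at ambient temperature | Detection: AMC fluorescence at 355 nm excitation and 460 nm emission | Evaluation: Percent inhibition scaled between no-compound controls and no-enzyme blanks | Controls: no-compound enzyme wells and no-enzyme blanks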
hK5 inh: blocks human kallikrein 5 protease activity; Q9Y337; recombinant hK5, fluorogenic AMC substrate cleavage; inhibition, % at 5 µM; 0.59% of 210,000 active;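 active = inhibition of 40% or more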
Each line names hits and unclear results; the compound was inactive in the other large screens. Hits are enriched below; roughly 3.5% of the tested compounds scored in any of these assays.

Cc1nc2ccccc2c2oc(C(=O)NC3CC3)cc12	AHR act 65
COc1ccc(S(=O)(=O)Nc2ccc(O)c3ccccc23)cc1	STAT3 activator 134.2, AHR act 61.4
CN(C)c1ccc(C(C[N+](=O)[O-])c2c(N)n(C)c(=O)n(C)c2=O)c(F)c1C#N (stereo unspecified)	AHR act 63 (no result: STAT3 activator, FXIIa inh 1536, FXIa inh 1536, thrombin 1536, hK5 inh)
CC(=O)c1c(C)[nH]c(C(=O)Nc2ccc(Cl)c(S(=O)(=O)N3CCOCC3)c2)c1C	AHR act 49
COc1cccc(CNC(=O)CSc2nc3ccc(C)cc3[nH]2)c1	AHR act 52.7 (no result: STAT3 activator, FXIIa inh 1536, FXIa inh 1536, thrombin 1536, hK5 inh)
CCOc1ccccc1-c1nc(C(N)=O)c2[nH]c(=O)n(-c3cccc(C)c3)c2n1	AHR act 64
CN1CC=C2C(C#N)=C(N)C(C#N)(C#N)C(CCc3ccccc3)C2C1 (stereo unspecified)	AHR act 56
COc1cc(C2CC(=O)Nc3ccccc3S2)cc(OC)c1OC (stereo unspecified)	none
CC(NC(=O)COC(=O)C1CCCCC1)c1ccccc1 (stereo unspecified)	none (no result: STAT3 activator, FXIIa inh 1536, FXIa inh 1536, thrombin 1536, hK5 inh)
Cc1cc(C)c2nc(-c3ccccn3)cc(C(=O)NCc3ccco3)c2c1	AHR act 69
CCCOc1ncnc2c1[nH]c1ccccc12	AHR act 80
COCCCNc1ncnc2c1[nH]c1ccccc12	none (no result: AHR act)
O=C1C(NS(=O)(=O)c2ccccc2)=C(N2CCN(c3ccc(F)cc3)CC2)C(=O)c2ccccc21	AHR act 66 (no result: STAT3 activator)
CNC(=S)N/N=C/c1cn(CCOc2cccc(OC)c2)c2ccccc12	AHR act 56
Cc1noc(C(=O)N2CCN(c3ccc(F)cc3)CC2)c1Cl	AHR act 48
Cc1c(NC(=O)C(C)OC(=O)c2cc(Cl)ccc2O)c(=O)n(-c2ccccc2)n1C (stereo unspecified)	none (no result: STAT3 activator, FXIIa inh 1536, FXIa inh 1536, thrombin 1536, hK5 inh)
CC1Cc2ccccc2N1C(=O)COC(=O)Cc1ccc(F)cc1 (stereo unspecified)	none (no result: STAT3 activator, FXIIa inh 1536, FXIa inh 1536, thrombin 1536, hK5 inh)
COc1cc(/C=N/Nc2ccccc2[N+](=O)[O-])ccc1OC(=O)c1ccccc1F	none
CCOc1cccc(-c2c(C(=O)N/N=C/c3cccs3)nnn2-c2nonc2N)c1	none (no result: STAT3 activator, FXIIa inh 1536, FXIa inh 1536, thrombin 1536, hK5 inh)
COc1ccc(/C=N/Nc2nc(C)cc(-c3ccccc3)n2)cc1OC	AHR act 52 (no result: STAT3 activator, FXIIa inh 1536, FXIa inh 1536, thrombin 1536, hK5 inh)
CC(=O)N/N=c1\sc2ccccc2n1C	none
CC1=C(CC(=O)c2ccc(Cl)cc2)C(=O)c2ccccc2C1=O	AHR act 55
CCn1nc(NC(=O)C2CCCO2)c2cc3cc(C)ccc3nc21 (stereo unspecified)	AHR act 67
O=C(O)c1ccc(CNC(=O)C23CC4CC(CC(C4)C2)C3)cc1	none (no result: STAT3 activator, FXIIa inh 1536, FXIa inh 1536, thrombin 1536, hK5 inh)
COc1ccc(N2CC(C(=O)N(CC(C)C)c3c(N)n(Cc4ccccc4)c(=O)[nH]c3=O)CC2=O)c(OC)c1 (stereo unspecified)	none (no result: STAT3 activator, FXIIa inh 1536, FXIa inh 1536, thrombin 1536, hK5 inh)
O=C(COC(=O)c1ccc([N+](=O)[O-])s1)Nc1cccc(S(=O)(=O)NC2=NCCCCC2)c1	thrombin 1536 45 (no result: STAT3 activator)
Cn1c(COc2ccccc2Br)nc2ccccc21	none (no result: STAT3 activator, FXIIa inh 1536, FXIa inh 1536, thrombin 1536, hK5 inh)
COc1ccc(NC(=O)OCCn2c([N+](=O)[O-])cnc2C)cc1	none
COc1ccc(C(=O)NCC(=O)N2CCN(C(=O)c3ccco3)CC2)cc1[N+](=O)[O-]	none (no result: STAT3 activator, FXIIa inh 1536, FXIa inh 1536, thrombin 1536, hK5 inh)
O=c1oc2cc(OCc3c(F)cccc3Cl)ccc2cc1-c1ccccn1	none
COc1cccc2cc(-c3nc(-c4cccs4)cs3)c(=O)oc12	AHR act 48
C=C(CCC(=O)c1ccccc1)C(=O)c1ccccc1	thrombin 1536 41
COc1ccc(CCNC(=O)CC2Nc3ccccc3NC2=O)cc1 (stereo unspecified)	none
COc1ccc(C2CC(=O)C(C(c3ccc(O)cc3)C3C(=O)CC(c4ccc(OC)cc4)CC3=O)C(=O)C2)cc1 (stereo unspecified)	FXIIa inh 1536 45, hK5 inh 50 (no result: STAT3 activator)
COc1cc(C(=O)OCC(=O)NC2CC2)ccc1OCCC(C)C	none (no result: STAT3 activator, FXIIa inh 1536, FXIa inh 1536, thrombin 1536, hK5 inh)
C=CCNc1nc(NC(C)(C)CO)nc(OC)n1	FXIa inh 1536 46
O=C(Nc1cccnc1)c1cc(-c2cc(Cl)ccc2O)n[nH]1	none (no result: STAT3 activator)
Cc1cc(C)c(C(N)=O)c(Nc2cccc3ccccc23)n1	AHR act 52
Cn1c(-c2nnn(-c3ccc(F)cc3)n2)cc2ccccc21	AHR act 69 (no result: STAT3 activator)
CCCCCn1c(=O)c(-c2nc3ccccc3[nH]2)c(O)c2ccccc21	none
CC1CCCCN1CC(=O)Nc1sc2c(c1C#N)CCC2 (stereo unspecified)	none
Clc1ccc(CSc2cc3c(nn2)-c2ccccc2CC3)cc1	AHR act 47.3
Cc1ccccc1NC(=O)/C=C/c1ccc([N+](=O)[O-])s1	AHR act 50
O=[N+]([O-])c1ccc(OCCN2CCNCC2)cc1	none
Cc1ccc(NC(=O)CSc2nc3c([nH]c4ccccc43)c(=O)n2C)cc1	AHR act 60
COc1ccccc1N1CCN(CCN2C(=O)C3CCCCN3C2=O)CC1 (stereo unspecified)	none (no result: STAT3 activator, FXIIa inh 1536, FXIa inh 1536, thrombin 1536, hK5 inh)
COC(=O)c1ccc(/C=N/Nc2nc3ccccc3[nH]2)cc1	AHR act 48
Cc1oc(-c2cc(F)ccc2F)nc1CN1CCN(c2cnccn2)CC1	AHR act 54
O=C(N/N=C/c1ccco1)c1cc(-c2cccc(Br)c2)nc2ccccc12	AHR act 50
COc1cccc2cc(-c3nc4ccccc4[nH]3)c(=O)oc12	AHR act 72 (no result: STAT3 activator, FXIIa inh 1536, FXIa inh 1536, thrombin 1536, hK5 inh)
COc1ccc(O)c(CNn2c(-c3ccc(Br)cc3)nc3ccccc3c2=O)c1	AHR act 61.6
CC(=O)Nc1cc2c(cc1C(=O)c1ccccc1)OCCO2	hK5 inh 49.2
Cc1noc(C)c1COc1ccc(C(=O)N2CCCC(C(F)(F)F)C2)cc1 (stereo unspecified)	none (no result: STAT3 activator, FXIIa inh 1536, FXIa inh 1536, thrombin 1536, hK5 inh)
CCOCCCNC(=O)c1c[nH]c2ccc(OCC)cc2c1=O	AHR act 51 (no result: STAT3 activator)
NC(=O)CCn1c(C(=O)c2cccc([N+](=O)[O-])c2)c2ccccc2[n+]1[O-]	AHR act 57 (no result: STAT3 activator, FXIIa inh 1536, FXIa inh 1536, thrombin 1536, hK5 inh)
O=c1oc2cc(OCc3ccc(F)cc3F)ccc2cc1-c1ccc2ccccc2n1	AHR act 97
N#CC(C(=O)Nc1cccc(Cl)c1)=C1Nc2ccccc2N1	none
O=C1CC(c2ccc(F)cc2)Sc2ccccc2N1 (stereo unspecified)	STAT3 activator 135.3
COc1ccc(/C=N/Nc2nc(-c3cccnc3)nc3ccccc23)c(OC)c1	AHR act 51 (no result: STAT3 activator)
C(=N\Nc1ncnc2nc[nH]c12)/c1cccs1	none
CN1c2ccccc2C(O)=C(C(=S)Nc2ccccc2)S1(=O)=O	none
COc1ccc(Cl)cc1NC(=O)C/C(C)=N/NC(=O)CCc1ccccc1	none (no result: STAT3 activator, FXIIa inh 1536, FXIa inh 1536, thrombin 1536, hK5 inh)
CCOCCCNC(=O)c1c[nH]c2ccc(S(=O)(=O)Nc3cccc(OC)c3)cc2c1=O	none
O=[N+]([O-])c1ccc(O)c(/C=N/Nc2nc3ccccc3[nH]2)c1	AHR act 57
COc1ccc(NC(=O)c2cccnc2N2CCCC2)cc1	hK5 inh 59
O=C(Nc1ccccc1O)c1c(O)c2c([nH]c1=O)CCCC2	AHR act 56.8
CCCCn1c(O)c(N=Nc2ccccc2O)c2ccccc21	AHR act 59.7 (no result: STAT3 activator, FXIIa inh 1536, FXIa inh 1536, thrombin 1536, hK5 inh)
CCc1cc(C(=O)N2CCN(S(=O)(=O)c3cc(C)ccc3C)CC2)sc1C	none (no result: STAT3 activator, FXIIa inh 1536, FXIa inh 1536, thrombin 1536, hK5 inh)

Source: PubChem (several laboratories)
